Reference: ChEMBL document CHEMBL1123657, “Anthrapyrazole anticancer agents. Synthesis and structure-activity relationships against murine leukemias” (J Med Chem, 1987)

Columns and labels:
L1210 = experiment: Tested in vitro against murine L1210 leukemia.; type: functional, cell-based; conditions: Mus musculus
P388 [1] = experiment: Optimal dose per injection in mg/kg required to inhibit growth of P388 leukemia cells in mice; type: functional, Mus musculus
Procedure, shortened: (§1)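 P388 leukemia implanted ip in mice; drug given ip on days 1 and 5 (ip/ip; D1,5), dosed in mg/kg per injection. Read-out is treated/control (T/C, %) with cures counted, reported at the optimal dose.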

P388 [2] = experiment: Activity against P388 leukemia cells in mice, by intraperitoneal dosing and net log tumor cell kill was reported; type: functional, Mus musculus
P388 [3] = experiment: Inhibition of P388 leukemia cells in mice, measured as percent treated to the control values with the number of 30 day survivors; type: functional, Mus musculus; procedure, shortened: as §1

| Compound | IC50 (L1210) [nM] | Dose (P388 [1]) [mg/kg] | Activity (P388 [2]) | T/C (P388 [3]) [%] |
| --- | --- | --- | --- | --- |
| CCN(CC)CCNc1ccc2c3c(nn2CC(O)CN(CC)CC)-c2c(O)ccc(O)c2C(=O)c13.Cl (stereo unspecified) | 1300 | 100 | 1.2 |  |
| CN(C)CCNCCn1nc2c3c(c(NCCNCCO)ccc31)C(=O)c1c(O)ccc(O)c1-2.Cl | 1400 | 50 | >6.8 | 226 |
| CCN(CC)CCn1nc2c3c(c(NCCNCCO)ccc31)C(=O)c1ccccc1-2.Cl | 32 | 25 | 2.6 | 169 |
| CNCCNc1ccc2c3c(nn2CCN)-c2c(O)ccc(O)c2C(=O)c13 | 700 |  |  |  |
| CNCCn1nc2c3c(c(NCCNCCO)ccc31)C(=O)c1c(O)ccc(O)c1-2.Cl | 440 | 3.12 | >6.8 | 324 |
| Cl.NCCCNc1ccc2c3c(nn2CCCNCCO)-c2c(O)ccc(O)c2C(=O)c13 | 1800 | 100 | 3.4 | 185 |
| CN(C)CCNc1ccc2c3c(nn2CCNCCO)-c2ccccc2C(=O)c13.Cl | 32 | 6.25 | 3.1 | 174 |
| CCN(CC)CCn1nc2c3c(c(NCCN4CCNCC4)ccc31)C(=O)c1ccccc1-2.Cl | 500 | 25 | -1.3 | 109 |
| CCN(CC)CCn1nc2c3c(c(NCCN4CCN(C(=O)OCc5ccccc5)CC4)ccc31)C(=O)c1ccccc1-2 | 390 |  |  |  |
| Cl.NCCNc1ccc2c3c(nn2CCN)-c2c(O)ccc(O)c2C(=O)c13 | 480 | 12.5 | 5.6 | 221 |
| Cl.NCCn1nc2c3c(c(NCCNCCO)ccc31)C(=O)c1ccccc1-2 | 80 | 25 | 3.7 |  |
| CCN(CC)CCNc1ccc2c3c(nn2CCO)-c2ccccc2C(=O)c13.Cl | 880 | 400 | 0.8 | 145 |
| Cl.Cn1nc2c3c(c(NCCNCCO)ccc31)C(=O)c1c(O)ccc(O)c1-2 | 150 | 100 | 2.9 |  |
| Cl.Cn1nc2c3c(c(NCCN)ccc31)C(=O)c1c(O)ccc(O)c1-2 | 240 | 12.5 | 0 | 138 |
| CCCCCCNc1ccc2c3c(nn2CCN(CC)CC)-c2ccccc2C(=O)c13.Cl | 2000 | 200 | -1.4 | 110 |
| CCN(CC)CCNc1ccc2c3c(nn2CCNCCO)-c2ccccc2C(=O)c13.Cl | 60 | 12.5 | 1.8 | 158 |
| Cl.NCCn1nc2c3c(c(NCCCNCCO)ccc31)C(=O)c1c(O)ccc(O)c1-2 | 870 | 6.25 | 3.4 | 194 |
| CN(C)CCNc1ccc2c3c(nn2CCNCCO)-c2c(O)ccc(O)c2C(=O)c13.Cl | 230 | 12.5 | >6.6 | 250 |
| Cl.Cn1nc2c3c(cccc31)C(=O)c1c(NCCNCCO)cccc1-2 | 1200 | 200 | -1.3 | 118 |
| CN(C)CCn1nc2c3c(c(NCCCN)ccc31)C(=O)c1c(O)ccc(O)c1-2.Cl | 540 | 12.5 | 4.7 | 208 |
| CN(C)CCN(C)c1ccc2c3c(nn2CCNCCO)-c2c(O)ccc(O)c2C(=O)c13.Cl | 630 | 12.5 | 4.9 |  |
| CN(C)CCCn1nc2c3c(c(NCCCN)ccc31)C(=O)c1c(O)ccc(O)c1-2.Cl | 800 | 25 | 4 | 212 |
| Br.CCN(CC)CCn1nc2c3c(c(NCCNC)ccc31)C(=O)c1c(O)ccc(O)c1-2 | 7400 | 25 | >7.1 |  |
| Cl.OCCNCCNc1ccc2c3c(c4ccccc4c(O)c13)N=N2 | 2200 | 100 | -0.8 | 126 |
| CN(CCO)CCn1nc2c3c(c(NCCNCCO)ccc31)C(=O)c1c(O)ccc(O)c1-2.Cl | 330 | 12.5 | 4.2 |  |
| Cl.O=C1c2c(O)ccc(O)c2-c2nn(CCNCCO)c3ccc(NCCCN(CCO)CCO)c1c23 | 920 | 100 | 3.6 | 194 |
| CN(C)CCNc1ccc2c3c(nn2Cc2ccccc2)-c2c(O)ccc(O)c2C(=O)c13.Cl | 860 | 25 | -1.5 | 104 |

| Compound | IC50 (L1210) [nM] | Dose (P388 [1]) [mg/kg] | Activity (P388 [2]) | T/C (P388 [3]) [%] |
| --- | --- | --- | --- | --- |
| CN(C)CCNCCNc1ccc2c3c(nn2CCN)-c2c(O)ccc(O)c2C(=O)c13.Cl | 930 | 50 | 6.4 | 242 |
| CCN(CC)CCCCCCCNc1ccc2c3c(nn2CCN(CC)CC)-c2ccccc2C(=O)c13.Cl | 630 | 25 | -1.5 | 104 |
| NCCCNc1ccc2c3c(nn2CCN)-c2c(O)ccc(O)c2C(=O)c13 | 310 |  |  |  |
| CN(C)CCn1nc2c3c(c(NCCN)ccc31)C(=O)c1c(O)ccc(O)c1-2.Cl | 220 | 12.5 | >6.6 | 263 |
| CCN(CC)CCNc1ccc2c3c(nn2CCN(CC)CC)-c2c(O)ccc(O)c2C(=O)c13.Cl | 550 | 100 | 3.5 | 180 |
| CN(C)CCCn1nc2c3c(c(NCCNCCO)ccc31)C(=O)c1c(O)ccc(O)c1-2.Cl | 590 | 12.5 | 5.4 |  |
| Cl.O=C1c2c(NCCNCCO)cccc2-c2nn(CCNCCO)c3cccc1c23 | 390 | 12.5 | -0.3 | 133 |
| CCN(CC)CCNc1ccc2c3c(nn2CCO)-c2c(O)ccc(O)c2C(=O)c13.Cl | 730 | 400 | 4.6 | 190 |
| CCN(CC)CCNc1ccc2c3c(nn2C)-c2c(O)ccc(O)c2C(=O)c13.Cl | 450 | 400 | 1.3 | 152 |
| CCN(CC)CCNc1ccc2c3c(nn2CCN(CC)CC)-c2ccccc2C(=O)c13.Cl | 390 | 50 | -1.4 | 106 |
| Cl.O=C1c2ccccc2-c2nn(CCO)c3ccc(NCCNCCO)c1c23 | 1800 | 25 | -0.9 | 125 |
| CN(C)CCCn1nc2c3c(c(NCCN)ccc31)C(=O)c1c(O)ccc(O)c1-2.Cl | 200 | 12.5 | 6.6 | 230 |
| CCN(CC)CCNc1ccc2c3c(nn2CCNCCO)-c2c(O)ccc(O)c2C(=O)c13.Cl | 510 | 50 | >6.7 |  |
| COCCn1nc2c3c(c(NCCNCCO)ccc31)C(=O)c1c(O)ccc(O)c1-2.Cl | 1600 | 100 | 0.3 | 140 |
| CCN(CC)CCNc1ccc2c3c(c4ccccc4c(O)c13)N=N2.Cl | 1500 | 400 | -1.4 | 111 |
| CN(C)CCNCCNc1ccc2c3c(nn2CCNCCO)-c2c(O)ccc(O)c2C(=O)c13.Cl | 760 | 50 | >6.8 | 254 |
| Cl.O=C1c2c(O)ccc(O)c2-c2nn(CCNCCO)c3ccc(NCCCNCCO)c1c23 | 1800 | 6.25 | >6.8 | 254 |
| Cl.NCCNc1ccc2c3c(nn2CCNCCO)-c2c(O)ccc(O)c2C(=O)c13 | 1600 | 3.12 | 4.8 | 197 |
| Cl.NCCNCCNc1ccc2c3c(nn2CCNCCO)-c2c(O)ccc(O)c2C(=O)c13 | 330 | 25 | >6.6 | 277 |
| CNc1ccc2c3c(nn2CCNCCO)-c2ccccc2C(=O)c13.Cl | 740 | 200 | -0.7 | 127 |
| Cl.NCCNc1ccc2c3c(nn2CCNCCO)-c2ccccc2C(=O)c13 | 69 | 25 | 4.4 |  |
| CCN(CC)CCNc1cccc2c1C(=O)c1cccc3c1c-2nn3CCN(CC)CC.Cl | 600 | 50 | -1.5 | 103 |
| CCN(CC)CCn1nc2c3c(c(NCCN4CCOCC4)ccc31)C(=O)c1ccccc1-2.Cl | 480 | 400 | >6.8 |  |
| CCN(CC)CCn1nc2c3c(c(NCCNC)ccc31)C(=O)c1ccccc1-2.Cl | 27 | 25 | 0.7 | 138 |
| CN(C)CCNCCNc1ccc2c3c(nn2CCCN)-c2c(O)ccc(O)c2C(=O)c13.Cl | 640 | 25 | 5.6 | 228 |
| Cl.O=C1c2c(O)ccc(O)c2-c2nn(CCNCCO)c3ccc(NCCNCCO)c1c23 | 740 | 6.25 | 4.6 |  |
| CN(C)CCNc1ccc2c3c(nn2CCO)-c2c(O)ccc(O)c2C(=O)c13.Cl | 15 | 200 | 6.6 | 283 |
